Compounds with a hit are over-represented: about 2% of the library has one in this group of screens.
RBBP9 inhibitor = human RBBP9 inhibitors, primary screen, biochemical, fluorescence polarization, FP-Rh probe, HTS; Serine hydrolase RBBP9 (Homo sapiens), O75884; recombinant RBBP9; inhibition, % at 7.94 µM; hit rate 0.2% among 220,000; AID 1515, 2009;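 active = inhibition above the campaign mean of all tested compounds plus 3 SD, cut at about 14% in these data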;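 note: plate controls were DMSO wells with RBBP9 for no effect and wells lacking RBBP9 protein for full effect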
Target sequence (O75884 whole entry, looked up): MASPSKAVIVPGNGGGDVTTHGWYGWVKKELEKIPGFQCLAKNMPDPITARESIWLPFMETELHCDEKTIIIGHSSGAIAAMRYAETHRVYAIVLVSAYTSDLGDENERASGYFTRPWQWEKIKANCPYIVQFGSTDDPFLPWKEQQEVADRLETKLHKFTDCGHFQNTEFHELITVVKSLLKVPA
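System: RBBP9 protein | Quantity: 2.5 µM RBBP9 dispensing solution, before mixing | Reagent: FP-Rh probe, 375 nM dispensing solution | Timing: Enzyme-compound preincubation 30 min, then probe labeling 45 min, 25 °C | Measured by: Fluorescence polarization | Read-out: % inhibition | Replication: One well per compound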
Lipid droplet = inhibitors of hepatocyte lipid droplet formation, primary screen, imaging, high-throughput imaging, BODIPY stain. AML12 mouse hepatocytes, oleate lipid droplets. inhibition, % at 6.5 µM. hit rate 0.4% among 240,000. AID 1656, 2009;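 active = lipid droplet intensity inhibited by at least 50%, with more than 500 cells counted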
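Assay system: AML12 hepatocytes (mouse); Probe or stimulus: oleic acid at 100 µM to induce lipid droplet formation; Dosing: compound at 6.5 µM only; Schedule: compound with oleate, overnight; Detection: fluorescence imaging, 20x objective, two fields per well; Measure: % inhibition of lipid droplet signal.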
zVAD death inh = inhibitors of zVAD-triggered necroptosis, primary screen, L929 cells | L929 zVAD necroptosis rescue, ATP luminescence, 24 h; with zVAD 60 µM | viability rescue, % at 10 µM | hit rate 0.38% among 220,000;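 active = activation, scaled between plate controls, above about 75%, limit read from the data; inactive = activation under that limit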;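 note: 0% = zVAD with DMSO and 100% = DMSO alone without zVAD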
Tb hexokinase = Trypanosoma brucei hexokinase 1 inhibitors, primary screen, biochemical, G6PDH-coupled NADH absorbance, MLSCN library | recombinant TbHK1, G6PDH-coupled NADH A340 | hit rate 0.11% among 220,000 | hexokinase 1 [Trypanosoma brucei] | AID 1430, 2008 | inhibition, % at 10 µM;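 active = inhibition of 50% or more in the single-dose primary screen; inactive = inhibition below 50%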
PfM18AAP inh = PfM18AAP inhibitors, malaria aminopeptidase, primary screen, biochemical, QFRET, recombinant enzyme; H-Glu-NHMec fluorogenic cleavage; M18 aspartyl aminopeptidase (Plasmodium falciparum 3D7); AID 1822, 2009; inhibition, % at 7.35 µM; hit rate 1.2% among 290,000;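 active = inhibition above the campaign mean inhibition over all tested compounds plus 3 SD, cut at about 28% in these data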;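 note: 0% = plate median of test compound wells and 100% = 2 mM ZnCl2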
TNF death inh = inhibitors of TNF-alpha triggered necroptosis, primary screen, cell-based, Jurkat FADD-/-, single concentration. hit rate 0.068% among 220,000. AID 463075, 2010. Jurkat FADD-/- TNF necroptosis rescue, ATP luminescence, 24 h; 0 = TNF only, 100 = no-TNF cells. activation (protection from cell death), % at 10 µM;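 active = activation, meaning protection from cell death, of at least 50% relative to plate controls; inactive = activation below 50%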;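 note: necroptosis triggered by 40 ng/mL TNF-alpha added together with compound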
zVAD necrop conf = inhibitors of zVAD-triggered necroptosis in L929, confirmation, L929 cells, duplicate runs; activation (protection from necroptosis), % at 10 µM; L929 zVAD-induced necroptosis rescue, ATP luminescence, 24 h; shares compounds with zVAD death inh; hit rate 16% among 760;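 active = mean protection from necroptosis of at least 50% over duplicate tests; inactive = mean protection below 50%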;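 note: 0% = cells with zVAD alone and 100% = vehicle cells without zVAD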
The depositor's hits bear a star; . = no result shown.

SMILES	RBBP9 inhibitor	Lipid droplet	zVAD death inh	Tb hexokinase	PfM18AAP inh	TNF death inh	zVAD necrop conf
O=C1N=C2N(CCN3CCCCC3)c3ccccc3N2/C1=C\c1ccc([N+](=O)[O-])o1	-7	18	75*	-10	-3	-14	1
CC(C)(C)c1ccc(NC(=O)Nc2ccc(OCC(=O)N3CCOCC3)cc2)cc1	-2	18	80*	-5	1	2	40
COC(CNC(=O)c1ccc2c(c1)ncn2-c1ccc(F)c(F)c1)OC	-1	12	77*	-1	1	1	35
Cc1ccc(/C(O)=C/c2nc3ccccc3oc2=O)cc1	-10	14	77*	-31	13	17	1
CCC(=O)Nc1nc2ccc3nc(C)sc3c2s1	-10	-1	84*	-4	-1	0	31
COc1cc(C#CC#CCN2CCCCC2)ccc1O	1	.	0	-17	3	-13	.
Cn1c(=O)c2[nH]c(N3CCN(c4ccccn4)CC3)nc2n(C)c1=O	-12	15	75*	-2	3	3	2
CC(C)(C)c1nc(NC(=O)Nc2ccccc2)sc1Br	-19	-12	83*	0	-2	-1	3
O=C(Nc1nccs1)c1ccc(S(=O)(=O)NCc2cccs2)cc1	-6	.	100*	-7	0	22	85*
COc1ccc(C(=O)/C(=C\c2ccco2)N2C=CC=CC2=C(C#N)C#N)cc1	6	.	97*	-25	-28	11	28
Cc1nc(-c2ccccc2)sc1-c1ccn[nH]1	-6	10	80*	-28	-7	10	40
COc1ccc(-c2nc(=S)[nH][nH]2)cc1OC	-12	14	3	-3	22	0	.
Cc1c(NC(=O)CN2CCN(c3ccc([N+](=O)[O-])cc3)CC2)c(=O)n(-c2ccccc2)n1C	-1	16	0	-12	-1	0	.
COc1cc(/C=N/Nc2ncc(C(F)(F)F)cc2Cl)cc(OC)c1OC	-4	-6	5	-34	1	3	.
O=c1oc2ccccc2nc1/C=C(O)/C=C\c1ccccc1	-6	-21	78*	-6	21	10	3
CCOc1ccc(OCC)c(NC(=O)C2CCN(S(=O)(=O)c3cccc4nonc34)CC2)c1	-4	-1	0	3	-4	3	.
Cc1cc(-c2n[nH]c(=S)n2/N=C/C(Cl)=C/c2ccccc2)n[nH]1	-6	-20	83*	-12	8	-4	2
CCOc1ccc(/C=C\C(C)=N\O)cc1	-7	.	99*	-8	2	8	31
O=C(NNc1nc2cc3c(cc2s1)OCCO3)c1ccc(F)cc1	-6	8	0	1	27	0	.
C(=N\Nc1nc2ccccc2[nH]1)/c1ccncc1	-1	-4	78*	-25	4	30	51*
CC(C)CC(=O)NC(NCC1CCCO1)C(Cl)(Cl)Cl (stereo unspecified)	-4	18	0	-4	-1	-3	.
CCOC(=O)c1c(NC(=O)N/N=C/c2ccc(O)c(OC)c2)sc(C(C)=O)c1C	2	6	78*	-21	-9	-13	40
CN(Cc1ccccc1)C1(CNC(=O)CCC(F)(F)F)Cc2ccccc2C1	.	-3	.	.	0	.	.
CCOC(CNC(=O)c1ccc2c(c1)ncn2-c1ccc(F)c(F)c1)OCC	-1	2	78*	2	-4	1	3
Cc1cnc(N)c2c(=O)oc3ccccc3c12	-3	.	84*	-19	5	-1	3
SMILES	RBBP9 inhibitor	Lipid droplet	zVAD death inh	Tb hexokinase	PfM18AAP inh	TNF death inh	zVAD necrop conf
O=[N+]([O-])c1ccc2c(c1)ncn2-c1ccccc1	-3	12	83*	-11	0	0	20
CN(c1cccc(NC(=O)c2ccc(C(C)(C)C)cc2)c1)S(C)(=O)=O	-8	-5	77*	-7	-5	-2	36
COc1ccccc1C(=O)NCC(=O)NCc1cc(=O)n(C)c(=O)n1C	.	6	.	.	-9	.	.
Cn1c(=O)n(C)c2cc(NC(=O)CSc3ccccc3)ccc21	.	0	.	.	3	.	.
COc1ccccc1Nc1nc(-c2ccccc2O)nc2ccccc12	-4	0	76*	-9	-9	2	0
COc1cc(/C=N/Nc2nc3ccccc3[nH]c2=O)ccc1O	-7	0	78*	-25	0	-3	15
COC(=O)c1cc(S(=O)(=O)Nc2ccc(C)cn2)c[nH]1	.	-2	.	.	-2	.	.
C=CCOC(=O)C1=C(C)NC(SCC(=O)Nc2nccs2)=C(C#N)C1c1cccs1 (stereo unspecified)	-7	.	87*	-8	-10	12	66*
C=CCNC(=S)NNc1nc(Nc2ccccc2)nc(N2CCCCC2)n1	-11	9	-1	-3	23	1	.
COc1cc(C2Nc3cccc4cccc(c34)N2)cc(OC)c1OC(C)=O	2	-7	1	-10	5	-14	.
O=C(CN(c1cc(Cl)ccc1Cl)S(=O)(=O)c1ccccc1)N1CCOCC1	.	-2	.	.	0	.	.
CN(C)S(=O)(=O)Oc1ccc(C(=O)Nc2cccc(C(F)(F)F)c2)cc1	-5	-12	79*	-1	2	-4	3
O=C(C[n+]1ccc(C(=O)NCc2ccccc2)cc1)c1ccc(Cl)cc1	.	-15	.	.	0	.	.
CCC(=O)Nc1ccc2c(c1)ncn2-c1ccc(C)cc1	0	5	84*	0	0	3	36
CN(C)S(=O)(=O)c1ccc(C(=O)NCC(C)(C)CN=C2NS(=O)(=O)c3ccccc32)cc1	.	-2	.	.	-2	.	.
O=[N+]([O-])c1cccc(S(=O)(=O)NCCCn2ccnc2)c1	.	2	.	.	1	.	.
CC(C)(C)NS(=O)(=O)c1cc(C(=O)Nc2sccc2C#N)ccc1Cl	-10	44	1	11	6	1	.
COc1ccccc1-n1cc(-c2ccccc2)[nH]c1=S	.	-1	.	.	14	.	.

Source: PubChem BioAssay
